Molecules are shown by their SMILES. Active and inactive are the calls of the source. The rule behind the calls is not given here.

Experimental findings from ChEMBL document CHEMBL4411269, “Required Immunoproteasome Subunit Inhibition Profile for Anti-Inflammatory Efficacy and Clinical Candidate KZR-616 ((2 S,3 R)- N-(( S)-3-(Cyclopent-1-en-1-yl)-1-(( R)-2-methyloxiran-2-yl)-1-oxopropan-2-yl)-3-hydroxy-3-(4-methoxyphenyl)-2-(( S)-2-(2-morpholinoacetamido)propanamido)propenamide)” (J Med Chem, 2018) are described below.

Data set [1] deals with Mus musculus. Kind of data set: In vivo inhibition of proteosome beta 5 in Balb/c mouse kidney at 20 mg/kg, iv followed by dosing repeat on day 6, 8, 11, 13 and 15 and measured on 1 hr post last dose. Format: functional, organism-based. The method, boiled down: (§1)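 BALB/c mice dosed iv bolus in 10% sulfobutyl ether−β-cyclodextrin/10 mM sodium citrate pH 3.5; tissues taken 1 h after administration. Splenocytes strained and red cells lysed; kidney frozen, then bead-homogenized. Hypotonic lysate (20 mM Tris pH 8, 5 mM EDTA) at 1 mg/mL (spleen) or 5 mg/mL (kidney) run in the ProCISE active-site ELISA. Background-subtracted, protein-normalized activity relative to vehicle animals; n = 3.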

For data set [2], the system named is Mus musculus. Kind of data set: In vivo inhibition of proteosome beta 5 in Balb/c mouse kidney at 20 mg/kg, iv followed by dosing repeat on day 6, 8, 11, 13 and 15 and co-treated with 5 mg/kg, iv KZR-504 and measured on 1 hr post last dose. Format: functional, organism-based. The method, boiled down:
as §1

Data set [3] concerns the target T1, Proteasome subunit beta type-8 (Homo sapiens) (UniProt P28062).
T1 sequence (whole entry): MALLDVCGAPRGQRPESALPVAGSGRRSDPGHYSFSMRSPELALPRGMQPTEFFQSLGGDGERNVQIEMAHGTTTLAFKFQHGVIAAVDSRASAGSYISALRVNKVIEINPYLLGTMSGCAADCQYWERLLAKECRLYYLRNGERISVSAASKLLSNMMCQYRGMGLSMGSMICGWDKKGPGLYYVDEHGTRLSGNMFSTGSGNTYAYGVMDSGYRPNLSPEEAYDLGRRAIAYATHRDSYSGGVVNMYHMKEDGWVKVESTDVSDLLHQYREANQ
Kind of data set: Inhibition of LMP7 in human PBMC at 125 nM in presence of KZR-504 by ELISA. The method, boiled down: (§2)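 Cryopreserved healthy-donor human PBMC in RPMI 1640 with 5% heat-inactivated FBS, exposed to compound (0.1% DMSO final) for 1 h at 37 °C, 5% CO2, then washed. Subunit-specific active-site occupancy read by ProCISE: biotinylated active-site probe binding, denaturation, streptavidin capture, subunit-specific antibody and HRP chemiluminescence. Signal normalized to protein and expressed relative to DMSO controls.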
A general note: An ELISA detects its analyte on a solid surface through an enzyme-linked reagent.

Data set [4] relates to PBMC. Nature of the data set: Antiinflammatory activity in human PBMC assessed as reduction in LPS-stimulated IL-6 expression at 125 nM preincubated for 1 hr followed by LPS stimulation measured after 24 hrs by ELISA. Type of data set: functional, cell-based. The method, boiled down:
(§3)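 Cryopreserved healthy-donor PBMC in RPMI 1640 with 5% heat-inactivated FBS, 250 000 cells/well. Compound (0.1% DMSO final) for 1 h at 37 °C, 5% CO2, then 4 washes with medium. Stimulated with 1 μg/mL LPS for 24 h; supernatant TNFα, IL-6 and IL-12/23p40 by electrochemiluminescent immunoassay. Mean level relative to DMSO controls, n = 6.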

The subject of data set [5] is Mus musculus. Kind of data set: Antiarthritic activity in type 2 collagen antibody/LPS induced Balb/c mouse assessed as reduction in disease burden at 20 mg/kg, iv followed by dosing repeat on day 6, 8, 11, 13 and 15 and measured until day 18. Type of data set: functional, organism-based. The method, boiled down:
(§4)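 CAIA in 7−8 week old female BALB/c mice on breeder chow. Induced with 1.75 mg of a 5-antibody anti-type II collagen cocktail iv on day 0, then 25 μg LPS ip on day 3. Dosed as single iv boluses in 10% (w/v) sulfobutyl ether−β-cyclodextrin/10 mM sodium citrate (pH 3.5); vehicle-treated group included.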

In data set [6] the test system is Mus musculus. Nature of the data set: Antiarthritic activity in type 2 collagen antibody/LPS induced Balb/c mouse assessed as reduction in disease burden at 20 mg/kg, iv followed by dosing repeat on day 6, 8, 11, 13 and 15 and co-treated with 5 mg/kg, iv KZR-504 and measured until day 18. Format: functional, organism-based. The method, boiled down:
as §4

A short description of data set [7]: Toxicity in Balb/c mouse assessed as effect on cage-side observations at 20 mg/kg, iv followed by dosing repeat on day 6, 8, 11, 13 and 15 and co-treated with 5 mg/kg, iv KZR-504 and measured until day 18. The note with it: in vivo. Format: organism-based.
For data set [8], the system named is PBMC. Kind of data set: Antiinflammatory activity in human PBMC assessed as reduction in LPS-stimulated p40 subunit of […] expression at 125 nM preincubated for 1 hr followed by LPS stimulation measured after 24 hrs by ELISA. Format: functional, cell-based. The method, boiled down: as §3
For data set [9], the system named is Mus musculus. Nature of the data set: In vivo inhibition of LMP2 in Balb/c mouse splenocytes at 20 mg/kg, iv followed by dosing repeat on day 6, 8, 11, 13 and 15 and measured on 1 hr post last dose. Type of data set: functional, organism-based. The method, boiled down: as §1
Data set [10] concerns Mus musculus. Kind of data set: In vivo inhibition of LMP2 in Balb/c mouse splenocytes at 20 mg/kg, iv followed by dosing repeat on day 6, 8, 11, 13 and 15 and co-treated with 5 mg/kg, iv KZR-504 and measured on 1 hr post last dose. Type of data set: functional, organism-based. The method, boiled down: as §1
For data set [11], the system named is PBMC. Kind of data set: Antiinflammatory activity in human PBMC assessed as reduction in LPS-stimulated TNF-alpha expression at 125 nM preincubated for 1 hr followed by LPS stimulation measured after 24 hrs by ELISA. Format: functional, cell-based. The method, boiled down:
as §3

Data set [12] is described as follows: Toxicity in Balb/c mouse assessed as effect on cage-side observations at 20 mg/kg, iv followed by dosing repeat on day 6, 8, 11, 13 and 15 and measured until day 18. Type of data set: organism-based. The note with it: in vivo.
Data set [13] deals with T2, Proteasome subunit beta type-10 (Homo sapiens) (UniProt P40306).
T2 sequence (whole entry): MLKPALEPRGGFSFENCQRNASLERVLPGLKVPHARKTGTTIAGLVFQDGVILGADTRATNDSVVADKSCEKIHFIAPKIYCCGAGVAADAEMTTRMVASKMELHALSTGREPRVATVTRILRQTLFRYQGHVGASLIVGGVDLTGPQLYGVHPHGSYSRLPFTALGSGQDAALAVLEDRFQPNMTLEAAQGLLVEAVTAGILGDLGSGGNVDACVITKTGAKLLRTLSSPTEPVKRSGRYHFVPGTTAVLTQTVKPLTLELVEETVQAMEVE
Kind of data set: Inhibition of MECL1 in human PBMC at 125 nM by ELISA. The method, boiled down:
as §2

The subject of data set [14] is PBMC. Kind of data set: Cytotoxicity in human PBMC assessed as reduction in cell viability at 250 nM relative to control. Format: cell-based.
Data set [15] is described as follows: Selectivity ratio of IC50 for MECL1 in mouse A20 cells to IC50 for MECL1 in human MOLT4 cells. Format: cell-based.
The target of data set [16] is T2, Proteasome subunit beta type-10 (Homo sapiens). The note with it: at 250 nM.
The subject of data set [17] is Mus musculus. Nature of the data set: Antiarthritic activity in type 2 collagen antibody/LPS induced Balb/c mouse assessed as reduction in disease burden at 5 mg/kg, iv followed by dosing repeat on day 6, 8, 11, 13 and 15 and measured until day 18.
Data set [18] deals with Mus musculus. Kind of data set: Antiarthritic activity in type 2 collagen antibody/LPS induced Balb/c mouse assessed as reduction in disease burden at 5 mg/kg, iv followed by dosing repeat on day 6, 8, 11, 13 and 15 and measured until day 18. Format: functional, organism-based. The method, boiled down:
as §4

With `COc1ccc(C[C@H](NC(=O)[C@@H](C)NC(=O)[C@H]2CC[C@H](O)CC2)C(=O)N[C@@H](CC2=CCCC2)C(=O)[C@@]2(C)CO2)cc1`, the inhibition entry in data set [1], in data set [2], in [3], in data set [9], in data set [10] and in [13] was “Active” throughout. In addition, the outcome in data set [4], in [5] and in data set [11] was inactive. The outcome in [6] and in data set [8] was Active. The Activity entry in data set [7] and in data set [12] was “Non-Toxic” in each case.
For the molecule `Cc1ccc(CC[C@H](NC(=O)[C@H](Cc2ccccc2)NC(=O)[C@H](CC(C)C)NC(=O)CN2CCCCCC2)C(=O)[C@@]2(C)CO2)cc1`, the Activity in data set [14] is listed as 30%. In addition, the Ratio IC50 in data set [15] came to 4. Moreover, the inhibition entry in data set [16] was “Active”.
With `COc1ccc([C@@H](O)[C@H](NC(=O)[C@H](C)NC(=O)CN2CCOCC2)C(=O)N[C@@H](CC2=CCCC2)C(=O)[C@@]2(C)CO2)cc1` [ZETOMIPZOMIB], the outcome in [17] and in data set [18] was Active.
